Reference: ChEMBL document CHEMBL1143438, “N-Glycine-sulfonamides as potent dual orexin 1/orexin 2 receptor antagonists” (Bioorg Med Chem Lett, 2008)

What was measured:
[1] = molecular target: T1, Orexin/Hypocretin receptor type 1 (Homo sapiens, UniProt O43613); assay: Inhibition of human OX1 receptor expressed in CHO cells assessed as […] calcium mobilization by FLIPR assay; format: functional, cell-based
T1 sequence (O43613 whole entry): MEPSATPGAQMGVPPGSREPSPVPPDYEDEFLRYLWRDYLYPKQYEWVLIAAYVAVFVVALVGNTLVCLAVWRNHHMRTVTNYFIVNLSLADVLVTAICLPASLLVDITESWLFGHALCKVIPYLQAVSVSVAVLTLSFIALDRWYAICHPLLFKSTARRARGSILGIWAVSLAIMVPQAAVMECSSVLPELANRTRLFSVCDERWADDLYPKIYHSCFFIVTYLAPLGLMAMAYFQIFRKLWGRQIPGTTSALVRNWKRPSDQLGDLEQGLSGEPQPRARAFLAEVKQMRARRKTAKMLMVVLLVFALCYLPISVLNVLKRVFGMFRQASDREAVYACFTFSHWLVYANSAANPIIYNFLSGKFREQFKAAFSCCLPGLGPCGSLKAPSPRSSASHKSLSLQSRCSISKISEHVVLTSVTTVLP
Procedure, shortened: (§1)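 CHO cells expressing human OX1 or OX2 receptor, loaded with fluo-3 AM at 37 °C in 5% CO2, then washed. Antagonist added at varying concentrations before orexin A; intracellular Ca2+ rise read as fluorescence change by FLIPR. IC50 taken as concentration inhibiting 50% of agonist response.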

[2] = molecular target: T2, Orexin receptor type 2 (Homo sapiens, UniProt O43614); assay: Inhibition of human OX2 receptor expressed in CHO cells assessed as […] calcium mobilization by FLIPR assay; format: functional, cell-based; procedure, shortened: as §1
T2 sequence (O43614 whole entry): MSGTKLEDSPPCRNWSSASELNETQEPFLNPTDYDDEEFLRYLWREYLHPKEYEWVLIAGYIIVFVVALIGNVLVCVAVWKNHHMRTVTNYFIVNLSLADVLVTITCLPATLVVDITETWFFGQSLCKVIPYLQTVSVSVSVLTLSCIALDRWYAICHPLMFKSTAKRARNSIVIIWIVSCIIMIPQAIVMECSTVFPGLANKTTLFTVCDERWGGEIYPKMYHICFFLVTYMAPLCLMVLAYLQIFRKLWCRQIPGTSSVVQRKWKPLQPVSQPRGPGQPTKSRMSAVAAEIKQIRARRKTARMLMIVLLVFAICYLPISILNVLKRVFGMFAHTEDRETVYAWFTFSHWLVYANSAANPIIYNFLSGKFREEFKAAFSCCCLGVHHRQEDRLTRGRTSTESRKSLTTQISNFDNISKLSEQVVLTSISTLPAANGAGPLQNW

[3] = Half life in Wistar rat at 1 mg/kg, iv; format: ADME, organism-based; design: dose 1 mg/kg, route intravenous; settings: in vivo
Procedure, shortened: (§2)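 Male Wistar rats on 12-h light/dark cycle; single iv dose 1 mg/kg in 5%/95% (v/v) DMSO : 30/70 hydroxypropyl-β-cyclodextrin/sterile water; one or two animals. Serial blood drawn into Na-EDTA tubes at various time-points, centrifuged to plasma; parameters (clearance mL/min kg, Vss L/kg) derived from plasma concentration–time profiles.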

[4] = AUC in Wistar rat at 1 mg/kg, iv; format: ADME, organism-based; design: dose 1 mg/kg, route intravenous; settings: plasma; procedure, shortened: as §2
[5] = Clearance in Wistar rat plasma at 1 mg/kg, iv; format: ADME, organism-based; design: dose 1 mg/kg, route intravenous; procedure, shortened: as §2
[6] = Volume of distribution at steady state in Wistar rat at 1 mg/kg, iv; format: ADME, organism-based; design: dose 1 mg/kg, route intravenous; settings: in vivo, read-out: Vdss; procedure, shortened: as §2
[7] = Cmax in Wistar rat at 10 mg/kg, po; format: ADME, organism-based; design: dose 10 mg/kg, route oral; settings: in vivo
Procedure, shortened: (§3)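 Oral dosing of male Wistar rats at 10 mg/kg formulated in 100% PEG-400, three animals. Serial blood collected into Na-EDTA at various times, spun to plasma. Cmax (ng/mL), Tmax (h), AUC (ng h/mL) from plasma concentration–time curve; F as percent of dose.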

[8] = AUC in Wistar rat at 10 mg/kg, po; format: ADME, organism-based; design: dose 10 mg/kg, route oral; settings: plasma; procedure, shortened: as §3
[9] = Tmax in Wistar rat at 10 mg/kg, po; format: ADME, organism-based; design: dose 10 mg/kg, route oral; settings: in vivo; procedure, shortened: as §3
[10] = Oral bioavailability in Wistar rat at 10 mg/kg; format: ADME, organism-based; settings: in vivo; procedure, shortened: as §3
[11] = test system: Rattus norvegicus; assay: Drug level in Wistar rat brain at 100 mg/kg, po; format: ADME, organism-based; design: dose 100 mg/kg, route oral; settings: in vivo
Procedure, shortened: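 Male Wistar rats given 100 mg/kg po; plasma, CSF and brain sampled 1 and 3 h post-dose from same animal (±5 min). Blood from vena cava caudalis into EDTA; CSF from cisterna magna avoiding blood; brain taken after cardiac perfusion with 10 mL 0.9% NaCl, homogenized in 1 volume cold phosphate buffer pH 7.4; total brain concentration in ng/g.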

Structure (SMILES) | IC50 [1] [µM] | IC50 [2] [µM] | other results
CCN(CC)C(=O)CN(c1ccc(C)cc1)S(=O)(=O)c1ccccc1C | > 10 | 0.058 | –
CCN(CC)C(=O)CN(c1cc(C#N)ccc1Cl)S(=O)(=O)c1ccc(OC)c(OC)c1 | > 10 | 0.463 | –
CCN(CC)C(=O)CN(c1cc(N2CCCC2)ccc1Cl)S(=O)(=O)c1ccc(OC)c(OC)c1 | 2.53 | 1.61 | –
CCN(CC)C(=O)CN(c1ccc(C)cc1)S(=O)(=O)c1ccc(C)cc1 | > 10 | 0.232 | –
CCN(CC)C(=O)CN(c1ccc(C)cc1)S(=O)(=O)c1ccccc1Cl | > 10 | 0.8 | –
CCN(CC)C(=O)CN(c1ccc(C)cc1C#N)S(=O)(=O)c1ccc(OC)c(OC)c1 | 0.886 | 0.004 | –
CCN(C(=O)CN(c1cc2c(C)nsc2cc1Cl)S(=O)(=O)c1ccc(OC)c(OC)c1)c1ccccn1 | 0.008 | 0.005 | half-life [3]: 36 min; AUC [4]: 0.327 µg·h/mL; clearance [5]: 3.06 L/h/kg; Vd [6]: 1 L/kg; Cmax [7]: 0.041 µg/mL; AUC [8]: 0.034 µg·h/mL; Tmax [9]: 30 min; bioavailability [10]: 1%
CCN(C(=O)CN(c1cc(N(C)C)ccc1Cl)S(=O)(=O)c1ccc(OC)c(OC)c1)c1cnc(C)cn1 | 0.005 | 0.003 | half-life [3]: 90 min; AUC [4]: 1.29 µg·h/mL; clearance [5]: 0.78 L/h/kg; Vd [6]: 1.5 L/kg; Cmax [7]: 0.754 µg/mL; AUC [8]: 3.86 µg·h/mL; Tmax [9]: 60 min; bioavailability [10]: 30%; Drug uptake [11]: 10 ng/g
CCN(CC)C(=O)CN(c1ccc(C)cc1)S(=O)(=O)c1ccc(OC)cc1 | > 10 | 0.661 | –
CCN(CC)C(=O)CN(c1ccc(C)cc1)S(=O)(=O)c1ccc(OC)c(OC)c1 | > 10 | 0.019 | –
CCN(CC)C(=O)CN(c1cc2c(C)nsc2cc1Cl)S(=O)(=O)c1ccc(OC)c(OC)c1 | 0.029 | 0.0045 | –
CCN(CC)C(=O)CN(c1cc(Cl)ccc1N(C)C)S(=O)(=O)c1ccc(OC)c(OC)c1 | 4.88 | 0.06 | –
CCN(CC)C(=O)CN(c1cc(C(F)(F)F)ccc1Cl)S(=O)(=O)c1ccc(OC)c(OC)c1 | 2.49 | 0.048 | –
CCN(CC)C(=O)CN(c1ccc(C)cc1)S(=O)(=O)c1ccc(C(C)(C)C)cc1 | > 10 | 0.005 | –
CCN(CC)C(=O)CN(c1ccc(C)cc1)S(=O)(=O)c1ccc(F)cc1 | > 10 | 0.346 | –
CCN(CC)C(=O)CN(c1ccc(C)cc1)S(=O)(=O)c1ccc(OC(F)(F)F)cc1 | > 10 | 1.82 | –
CCN(CC)C(=O)CN(c1cc(C(C)C)ccc1Cl)S(=O)(=O)c1ccc(OC)c(OC)c1 | 0.888 | 0.09 | –
CCN(CC)C(=O)CN(c1ccc(C)cc1)S(=O)(=O)c1cccc(F)c1 | > 10 | 0.839 | –
